Screens (PubChem BioAssay)
BB579 growth dn – growth inhibitors of yeast BB579 in restrictive medium, primary screen, yeast lifespan-shortening project, S. cerevisiae; OD615, 48 h; AID 804, 2007; 140,000 compounds, 0.51% hits; inhibition, % at 10 µM;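 active means inhibition above a set limit, 3 SD over the mean compound inhibition, cut at about 44% in these data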
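System: Saccharomyces cerevisiae DeaD strain BB579, replicative lifespan model yeast. Buffer or medium: restrictive glucose-based CSMM-D medium. Doses: one dose, 10 µM compound with 0.25% DMSO. Timing: 4 h preincubation and 48 h exposure at 30 °C. Detection: turbidity as optical density at 615 nm. Benchmarks: amphotericin B 10 µg/mL, positive.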
Efa HMGR inh – inhibitors of E. faecalis class II HMGR, primary screen, biochemical, Enterococcus faecalis; purified E. faecalis HMGR, NADPH absorbance 340 nm kinetic; inhibition, % at 10 µM; 190,000 compounds, 0.41% hits; AID 1066, 2008;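 active means inhibition above a set limit, the median over all tested compounds plus 3 SD, cut at about 9.5% in these data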;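 further: enzyme runs in reverse so mevalonate oxidation gives rising NADPH absorbance; 0% = complete reaction with DMSO and 100% = background rate lacking mevalonate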
INS promoter inh – inhibitors of insulin promoter-driven GFP, primary screen, imaging, TRM-6 cells, eGFP reporter, cell count; reporter expression induced with tamoxifen; inhibition, % at 2 µM; 130,000 compounds, 0.9% hits; AID 1273, 2008;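 active means inhibition above the mean plus 3 SD, with well images judged a real hit on visual review, cut at about 60% in these data, passing the limit was not always enough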
RAM network inh – inhibitors of the yeast RAM network, primary screen, dse1pr::URA3 reporter, 5-FOA selection; S. cerevisiae dse1pr::URA3 reporter, 5-FOA growth OD615, 2 d; analog-sensitive cbk1-as2 kinase mutant strain; inhibition, % at 50 µM; AID 868, 2007; 190,000 compounds, 1.8% hits;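 active means inhibition above a set limit, 3 SD over mean compound inhibition, cut at about 8.4% in these data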;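 further: 0% = DMSO-only wells with no growth and 100% = 10 µM 1-NA-PP1 full growth; inhibition rescues growth on 5-FOA so higher OD means more RAM inhibition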
Yeast life ext – compounds extending yeast replicative lifespan, primary screen, S. cerevisiae, OD615; inhibition of the nicotinamide effect, % at 10 µM; S. cerevisiae growth with nicotinamide; deaD strain in restrictive glucose medium; 130,000 compounds, 0.68% hits;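 active means inhibition above a set limit, placed 3 SD over the median of all compounds, cut at about 26% in these data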;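 further: 0% = nicotinamide-treated wells and 100% = cells grown without nicotinamide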
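System: DeaD-strain S. cerevisiae / Buffer or medium: CSMM-D, restrictive glucose (dextrose) synthetic minimal medium / Probe or stimulus: nicotinamide, 1.5 mM, co-present with compound / Compound: one concentration, 10 µM, DMSO 0.25% / Incubation: 48 h compound exposure at 30 °C, humidified / Technique: optical density (absorbance) at 615 nm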
Starred values were filed as active, the others as inactive; . = not tested or not shown. A selection: hits, their analogues and other compounds. The true share with any hit is near 3.7%.

SMILES | BB579 growth dn | Efa HMGR inh | INS promoter inh | RAM network inh | Yeast life ext
COc1ccc2c(C)cc(SCC(=O)Nc3cccnc3Cl)nc2c1 | . | -0.5 | -11.8 | 5.8 | .
O=[N+]([O-])c1cc(S(=O)(=O)C(F)(F)F)ccc1Sc1nc2ccccc2[nH]1 | -54.2 | -1.2 | 0.0 | 6.2 | 39.2*
C[C@H]1[C@H](C)CC[C@]2(C(=O)O)CC[C@]3(C)C(=CC[C@@H]4[C@@]5(C)C[C@@H](O)[C@H](O)C(C)(C)[C@@H]5CC[C@]43C)[C@H]12 | -31.8 | 18.2* | 30.0 | 2.4 | 1.0
CCN(CC)Cc1c(O)ccc2c([N+](=O)[O-])c(C)n(-c3ccc(OC)cc3)c12 | -52.1 | 1.0 | 77.8* | 3.9 | .
Cc1nc2cc(NC(=O)N(C)c3ccc4ccccc4c3)ccc2o1 | -32.9 | -0.1 | 70.7* | -0.3 | -21.3
COc1ccc(Cl)cc1N1C(=O)/C(=C\c2sccc2C)N=C1SCC(=O)NC1CC1 | -40.7 | 0.3 | . | 8.6* | -17.0
N#CCc1c(C#N)c(N)nc(N2CCCC(CO)C2)c1C#N (stereo not given) | . | -8.9 | . | -0.1 | .
CSc1ccc(S(=O)(=O)NCc2ccccc2Cl)cc1 | -36.4 | -0.8 | -40.7 | 0.6 | 2.8
COc1ccc(/C=N/NC(=O)c2nc(-c3ccccc3)cc(-c3ccccc3)n2)cc1OC | -16.7 | -1.2 | . | 10.2* | -1.7
O=C1Nc2cc3c(cc2Sc2ccccc21)OCCO3 | -31.9 | -0.5 | 90.0* | 0.4 | -17.2
COc1ccc(NC(=O)c2ccc(C(=O)c3ccccc3)o2)cc1 | 8.7 | -1.3 | 90.0* | 3.1 | -26.7
OCCC1CN(Cc2cccs2)CCN1Cc1ccccc1 (stereo not given) | . | 14.7* | -90.5 | 1.4 | .
O=C(CN(c1ccc2c(c1)OCCO2)S(=O)(=O)c1ccccc1)NCc1ccc(Cl)cc1 | -41.3 | 0.2 | -14.3 | 7.8 | 3.7
COc1cc(OC)cc(C(=O)OCc2cc3ccccc3[nH]c2=O)c1 | -46.9 | -0.6 | 71.4* | 1.8 | -9.0
CCN1C(=O)N[C@@H](c2ccc(Br)cc2)C(C(=O)OC)=C1C | -25.8 | -5.9 | 65.0* | -0.8 | 10.0
C/C(=N/O)c1ccccn1 | . | -1.6 | . | 1.4 | .
Nc1ccc(O)c2c1C(=O)c1ccccc1C2=O | 69.4* | -10.2 | -13.6 | 3.4 | -4.8
O=C(OCn1ncc(Cl)c(Cl)c1=O)c1ccc(C(F)(F)F)cc1 | -13.4 | 3.7 | -35.7 | 1.9 | 26.2
COc1ccc2nc(Nc3nc(CSc4ccc(C)cc4)cc(=O)[nH]3)nc(C)c2c1 | . | -5.9 | . | 11.3* | .
Cc1cc(C(=O)N[C@H](c2ccccc2)[C@@]2(C)C[C@@H]2[C@@H](C)C(=O)Nc2ccc3ccccc3c2)no1 | -30.1 | 24.8* | -28.6 | 5.4 | 0.4
O=S(=O)(/C=C/c1ccccc1)Oc1ccccc1 | 7.4 | 0.2 | -19.4 | -1.3 | 12.1
c1ccc(Cc2noc(CN3CCN(CCOc4ccccc4)CC3)n2)cc1 | . | 1.2 | . | 1.4 | .
COc1ccc(NC(=S)N(Cc2cccnc2)Cc2cc3cc(OC)c(OC)cc3[nH]c2=O)cc1 | . | 6.4 | . | 8.6* | .
CCc1nc(-c2ccc(-c3ccc(OC)cc3)nc2OC)no1 | -20.7 | -0.6 | -7.9 | 1.6 | -9.7
OCCC1CN(CCCn2cccn2)CCN1C1CCCCC1 (stereo not given) | . | -3.0 | . | 1.4 | .
SMILES | BB579 growth dn | Efa HMGR inh | INS promoter inh | RAM network inh | Yeast life ext
CN(C)c1nc(NC(C)(C)C)nc(SCC(=O)Nc2ccccc2)n1 | . | -1.2 | 80.5* | 2.4 | .
CCC1CCCCN1S(=O)(=O)c1ccc(NC(=O)c2cccs2)cc1 (stereo not given) | -29.6 | 11.3* | 62.5 | 4.5 | .
CCOC(=O)c1sc2nc(C)[nH]c(=S)c2c1C | . | -2.0 | 78.6* | 0.4 | .
Cc1onc(-c2c(F)cccc2Cl)c1C(=O)NC(=S)NCc1cccnc1 | -33.6 | -1.6 | 0.0 | -0.4 | 1.4
CCN(C(=O)COC(=O)c1ccc2c(=O)n3c(nc2c1)CCC3)C1CCS(=O)(=O)C1 (stereo not given) | . | -3.9 | . | 0.5 | .
O=S(=O)(c1ccccc1)N(Cc1nc(-c2ccccc2)no1)C1CCCCC1 | -53.6 | -0.4 | -25.8 | 9.2* | -4.0
COc1ccc(/C=C/C(=O)c2ccc3c4c(cccc24)CC3)cc1 | -5.6 | -9.2 | . | 8.8* | -2.5
CC(C)OCCCNC(=O)CN1C(=O)/C(=C/c2ccccc2)Sc2ccccc21 | -32.9 | 0.9 | -77.8 | 4.8 | 0.2
COc1ccc(CCNC(=O)C2CCN(S(=O)(=O)c3c(C)noc3C)CC2)cc1OC | -17.9 | -3.2 | 65.5* | -0.5 | -18.8
O=c1oc2ccccc2n1CCCCCn1c(=O)oc2ccccc21 | -9.4 | -4.0 | . | 0.5 | -12.4
Cc1cc(C(=O)CN2C(=O)NC3(CCCC3)C2=O)c(C)n1-c1ccc2c(c1)OCO2 | 13.5 | -3.3 | . | 0.8 | 3.7
Cc1ccc(NC(=O)CC2SCCNC2=O)cc1Cl (stereo not given) | -61.3 | -5.4 | -17.4 | -1.2 | -0.4
Cc1cc(=O)[nH]c2c1c(C)nn2-c1ccccc1 | -31.1 | 1.5 | 60.9* | 1.2 | .
CCN(CC)C(=O)C(=O)c1cn(CC(=O)N2CCc3ccccc3C2)c2ccccc12 | . | -0.8 | -145.4 | 1.7 | .
O=C(c1ccc(COc2ccccc2[N+](=O)[O-])o1)N1CCCCC1 | -15.1 | -5.8 | . | 1.1 | -6.5
Cc1nnc(SCC(=O)NC23CC4CC(CC(C4)C2)C3)s1 | . | -5.5 | . | 1.1 | .
O=c1c(-c2ccccc2)nc(-c2ccccc2)cn1O | 48.8* | -3.4 | 16.1 | 0.8 | -4.3
CCn1cc(C(=O)O)c(=O)c2cc(F)c(N3CCN(S(=O)(=O)c4ccc(NC(=O)OC)cc4)CC3)cc21 | -15.8 | -2.5 | 29.4 | 2.2 | -0.3
CC(=O)CSc1nc2ccccc2s1 | -37.9 | -0.9 | 51.4 | 2.3 | -22.7
CCOC(=O)c1cnn(-c2ccccc2)c1-n1cccc1C(=O)C(=O)N(CC)CC | . | -7.1 | 5.0 | -0.5 | .
COc1ccccc1CNCC(=O)N1CC(=O)Nc2ccccc21 | . | 5.2 | . | 1.6 | .
COCCCn1c(SCC(=O)N2CCc3ccccc32)nnc1-c1ccco1 | -1.2 | -5.0 | 6.2 | 8.6* | .
Cc1cc(NC(=O)CCCN2C(=O)c3cccc4cccc(c34)C2=O)no1 | . | -3.1 | . | 1.1 | .
COc1ccc(-c2n[nH]c(C)c2-c2ccc(Cl)cc2)c(O)c1 | 100.1* | -4.6 | 7.9 | 0.3 | -16.9
CC(C)c1nc2cc3ccccc3cc2[nH]1 | -60.9 | 0.5 | 85.7* | 1.8 | -11.2
O=C(CSc1nnc(-c2ccccc2)n1-c1ccccc1)NCc1ccco1 | -40.8 | 2.3 | -28.6 | 5.1 | -6.2
CC(C)(C)NC(=O)C(c1ccncc1)N(C(=O)c1csnn1)c1cccc2ccccc12 (stereo not given) | . | 0.7 | . | 0.0 | .
Cc1ccccc1-n1c(SCC(=O)NC(N)=O)nc2sc(-c3ccccc3)cc2c1=O | -17.6 | -5.2 | 33.3 | 6.3 | -2.2
O=C(O/N=C\c1ccc(N2CCCCC2)c([N+](=O)[O-])c1)c1cccc(Cl)c1 | -47.7 | -1.3 | . | 11.2* | -5.5
